From ChEMBL document CHEMBL1140415, “Synthesis, anti-HIV activity, and metabolic stability of new alkenyldiarylmethane HIV-1 non-nucleoside reverse transcriptase inhibitors” (J Med Chem, 2005)

What was measured:
[1] = tested on: Human immunodeficiency virus 1; assay: In vitro anti-HIV activity against HIV-1RF infected in CEM-SS cells using MTS cytoprotection assay; format: functional, organism-based; conditions: Human immunodeficiency virus 1, CEM-SS
[2] = target: Human immunodeficiency virus type 1 reverse transcriptase (Human immunodeficiency virus 1, UniProt Q72547); assay: Inhibition of recombinant HIV-1 reverse transcriptase activity
[3] = tested on: CEM-SS; assay: Cytotoxic concentration against mock infected in CEM-SS cells; format: functional; conditions: Homo sapiens
How it was run: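 Mock-infected CEM-SS cells, tested alongside the HIV-1 RF cytoprotection (MTS) assay. Data come from triplicate tests.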

[4] = tested on: MT4; assay: Cytotoxic concentration against mock infected in MT-4 cells; format: functional; conditions: Homo sapiens
How it was run: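 Uninfected (mock-infected) MT-4 cells, run alongside the MTT antiviral assay. Triplicate tests.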

[5] = In vitro hydrolytic stability in rat plasma, expressed as t1/2; format: ADME, cell-free
How it was run: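 1,1-Diphenylethylene (2.1–5.1 mg) or benzophenone (2.1 mg) served as internal standard. Hydrolysis of the methyl ester was followed, and t1/2 is given in min ± SD from triplicate tests.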

[6] = tested on: Human immunodeficiency virus 1; assay: In vitro anti-HIV activity against HIV-1 IIIB infected in MT-4 cells using MTT assay; format: functional, organism-based; conditions: Human immunodeficiency virus 1, MT4
How it was run: (§1)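 MT-4 cells infected with HIV-1 strain IIIB or HIV-2 strain ROD. Protection from viral cytopathicity was read by MTT. Triplicate tests.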

[7] = tested on: Human immunodeficiency virus 2; assay: In vitro anti-HIV activity against HIV-2ROD infected in MT-4 cells using MTT assay; format: functional, organism-based; conditions: Human immunodeficiency virus 2, MT4; how it was run: as §1
[8] = In vitro hydrolytic stability in rat plasma, expressed as t1/2; Not hydrolyzed; format: ADME, cell-free
How it was run: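 Compounds (4.3–9.3 mg) were incubated in rat plasma in vitro. 1,1-Diphenylethylene (2.1–5.1 mg) or benzophenone (2.1 mg) served as internal standard. Hydrolysis of the methyl ester was followed, and t1/2 is given in min ± SD from triplicate tests.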

SMILES | IC50 [2] [µM] | half-life [5] [s] | T1/2 [8] | EC50 [1] [µM] | CC50 [3] [µM] | CC50 [4] [µM] | EC50 [6] [µM] | EC50 [7] [µM]
COC(=O)c1cc(C(=CCCN2CCOC2=O)c2cc(Br)c(OC)c(C(=O)OC)c2)cc(Br)c1OC |  |  |  | 0.02 |  |  |  | 
COC(=O)CCC/C=C(/c1cc(Cl)c(OC)c(C(=O)OC)c1)c1cc(Cl)ccc1OC | > 100 | 46.2 |  | > 100 | 9.3 | 5.41 | > 5.41 | > 5.41
COC(=O)CCC/C=C(/c1cc(F)cc(C(F)(F)F)c1)c1cc(C)c(OC)c(C(=O)OC)c1 | 55.3 | 261 |  | 7.3 | 12 | 113 | 2.54 | 10.6
COC(=O)CCC/C=C(\c1cc(C)c(OC)c(C(=O)OC)c1)c1cc(Cl)ccc1OC | > 100 | 28.2 |  | > 100 | 8.3 | 18.8 | > 18.8 | > 14.5
COc1ccc(/C(=C\CCN2CCOC2=O)c2cc(F)cc(C(F)(F)F)c2)cc1OC | 97.8 |  | Not hydrolyzed | > 100 | 14.5 | 18.5 | > 18.5 | > 13.4
COC(=O)CCC/C=C(/c1cc(C)c2on(C)c(=O)c2c1)c1cc(Cl)ccc1OC | 8.2 | 28.8 |  | > 100 | 13 | > 28.8 | > 28.8 | > 28.8
COC(=O)CCC/C=C(\c1cc(F)cc(C(F)(F)F)c1)c1cc(C)c2on(C)c(=O)c2c1 | > 100 | 52.2 |  | > 100 | 16.8 | 39.8 | > 35.7 | > 43.2
COC(=O)c1cc(/C(=C\CCN2CCOC2=O)c2cc(F)cc(C(F)(F)F)c2)cc(C)c1OC | 15.7 | 563 |  | 8.3 | 15 | 24.7 | 9.6 | > 22.6
COC(=O)c1cc(C(=CCCN2CCOC2=O)c2ccc(OC)c(OC)c2)cc(C)c1OC | > 100 | 47.4 |  | > 100 | 4.79 | 82.5 | > 33.8 | > 35.4
COC(=O)CCC/C=C(\c1cc(F)cc(C(F)(F)F)c1)c1cc(C)c2onc(OC)c2c1 | 0.9 |  |  |  |  |  |  | 
COC(=O)CCC/C=C(\c1cc(F)cc(C(F)(F)F)c1)c1cc(C)c(OC)c(C(=O)OC)c1 | > 100 |  |  | > 5 | > 5 | 5.7 | > 5.51 | > 5.89

Continued, in another order:

IC50 [2] [µM] | half-life [5] [s] | T1/2 [8] | SMILES | EC50 [1] [µM] | CC50 [3] [µM] | CC50 [4] [µM] | EC50 [6] [µM] | EC50 [7] [µM]
0.074 |  |  | COC(=O)CCC/C=C(/c1ccc(OC)c(OC)c1)c1cc(C)c(OC)c(C(=O)OC)c1 | 0.21 | 1.14 |  |  | 
> 100 | 58.8 |  | COC(=O)CCC/C=C(/c1cc(C)c(OC)c(C(=O)OC)c1)c1cc(Cl)ccc1OC | > 100 | 15.5 | 13.8 | > 13.8 | > 13.8
7.58 | 25.2 |  | COC(=O)CCC/C=C(\c1cccc(C#N)c1)c1cc(Cl)ccc1OC | 7 | 16.3 | ≥ 45.2 | 9.11 | > 67.6
> 100 |  |  | COC(=O)CCC/C=C(\c1cc(F)cc(C(F)(F)F)c1)c1cc(Cl)c(OC)c(C(=O)OC)c1 | > 100 | 16.1 |  |  | 
> 100 |  | Not hydrolyzed | COc1ccc(/C(=C\CCN2CCOC2=O)c2cc(F)ccc2C(F)(F)F)cc1OC | > 100 | 26.7 |  |  | 
0.84 | 42.6 |  | COC(=O)CCC/C=C(\c1cccc(C#N)c1)c1cc(C)c(OC)c(C(=O)OC)c1 | > 100 | 23.3 | 153 | 12.8 | > 169
5.7 | 87.6 |  | COC(=O)CCC/C=C(\c1cccc(C#N)c1)c1cc(C)c2onc(OC)c2c1 | > 100 | 0.8 | 4.69 | > 2.05 | > 5.63
0.75 | 26.4 |  | COC(=O)CCC/C=C(\c1cccc(C#N)c1)c1cc(Cl)c(OC)c(C(=O)OC)c1 | 7.1 | 20.2 | 213 | 8.55 | 
1 | 346 |  | COC(=O)c1cc(/C(=C\CCN2CCOC2=O)c2ccc(OC)c(OC)c2)cc(C)c1OC | > 100 | 0.49 | 1.05 | > 1.05 | > 1.05
